Only some compounds are listed: those with a hit (about 3.5% of all), similar ones and a draw of the others.
RGS4 inh: inhibitors of human RGS4. P49798. AID 463165. HEK293 M3R/RGS4 inducible, Fluo-4 calcium flux; stronger effect = higher value; triggered by carbachol at its EC20. 0.45% of 310,000 active. B-score at 10 µM;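 active = B-score, a plate-corrected calcium signal, over three deviations above library mean, with baseline fluorescence within five deviations of library mean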;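 also: RGS4 expression induced by doxycycline in cells with stable M3 receptor; B-score is computed from the integrated fluorescence ratio over baseline after carbachol; higher B-score means a larger calcium signal and so more RGS4 inhibition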
Target sequence (P49798 whole entry, looked up): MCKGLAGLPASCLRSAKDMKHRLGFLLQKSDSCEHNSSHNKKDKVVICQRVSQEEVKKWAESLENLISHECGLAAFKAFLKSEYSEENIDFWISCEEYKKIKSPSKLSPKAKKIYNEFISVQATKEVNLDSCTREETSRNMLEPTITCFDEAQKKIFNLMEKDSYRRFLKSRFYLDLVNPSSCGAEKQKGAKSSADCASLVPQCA
MrgX1 PAM: allosterically activates human MrgX1 receptor signaling. Q96LB2. MrgX1-HEK293, Fluo-4 calcium flux, FDSS; stronger effect = higher value. B-score at 10 µM. 0.63% of 310,000 active;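 active = plate-corrected calcium response at least 3 library SD above typical, normal starting fluorescence, not activating the receptor alone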;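 also: compound read alongside a low EC10 to EC30 dose of BAM8-22 agonist; peak minus trough fluorescence over baseline measured at the second addition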
RGS4 pot: RGS4 potentiation or activation. B-score at 10 µM. 0.92% of 310,000 active. HEK293 M3R/inducible RGS4, carbachol calcium flux Fluo4; stronger effect = lower value;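 active = B-score of the integrated calcium signal more than 4 SD below the library mean, with starting fluorescence not abnormally high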;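 also: negative B-score means reduced calcium response which marks RGS4 activation or potentiation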
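Assay system: HEK293 FlpIn-TREx cells, stable M3R, doxycycline-inducible RGS4 / Probe or stimulus: carbachol, ECmax concentration / Times: overnight RGS4 induction, 30 min dye load 37 °C, 20 min compound RT / Signal: kinetic calcium fluorescence imaging with Fluo4-AM dye, 2 µM / Measure: Agonist-evoked peak-minus-minimum fluorescence over baseline, integrated ratio, B score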
MrgX1 ag: activates human MrgX1 receptor signaling. 0.44% of 310,000 active. B-score at 10 µM. AID 588627. MrgX1-HEK293 cells, Fluo-4 calcium fluorescence, agonist mode; stronger effect = higher value;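 active = calcium response B-score plate-corrected fluorescence ratio at least 3 library SD, with starting fluorescence B-score inside 5 SD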
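Material: MrgX1-expressing HEK293 cells / Dosing: compound as first of three additions / Incubation: overnight seeding, then 1 h dark dye loading / Signal: Fluo-4 NW calcium fluorescence / Evaluation: B-scored fluorescence response ratio / Benchmarks: positive and negative control wells on each plate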
MrgX1 antag: blocks BAM8-22 activation of human MrgX1 receptor; MRGX1-HEK293 calcium flux, Fluo-4, BAM8-22 antagonism; stronger effect = lower value; B-score at 10 µM; 1.3% of 310,000 active; Q96LB2;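 active = calcium-response B-score plate-corrected more than 3 library SD below zero, starting fluorescence within 5 deviations, no agonist response on first addition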;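 also: peak minus trough fluorescence over baseline after final BAM8-22 challenge near maximal dose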
Of the large screens only hits and unclear results are named; the others gave an inactive call.

COc1ccc(CCN(C)C2CCCN(C(=O)CCC(F)(F)F)C2)cc1OC (configuration not stated)	none
CC1Nc2ncnc(N3CCc4ccccc4C3)c2N(Cc2ccc(Br)cc2)C1=O (configuration not stated)	RGS4 pot -9
O=c1c2c(nc3n1CCCCC3)sc1c(O)c(Br)ccc12	MrgX1 antag -5.35
COc1ccc(CCNC(=O)C(=O)NCC2OCCN2S(=O)(=O)c2cc(F)ccc2F)cc1OC (configuration not stated)	none
O=C(O)COc1ccc(/C=C/c2nc3ccc([N+](=O)[O-])cc3s2)cc1	MrgX1 antag -4.78
O=C(OCC1OC(n2ncc(=O)[nH]c2=O)C(OC(=O)c2ccccc2)C1OC(=O)c1ccccc1)c1ccccc1 (configuration not stated)	RGS4 pot -7.2
CC1(c2ccc(Cl)cc2)NC(=O)N(CC(=O)Nc2cccnc2Cl)C1=O (configuration not stated)	none
COC(=O)C1=C(C)OC(N)=C(C#N)C1c1cc2cc(C)ccc2nc1Cl (configuration not stated)	none
COc1cc(/C=C2/C(=O)NN(c3ccc(Cl)c(Cl)c3)C2=O)cc([N+](=O)[O-])c1O	none
CCOc1cc(C2NC(=O)NC2=O)ccc1O (configuration not stated)	none
Clc1ccc(CSc2nnc(-c3sccc3-n3cccc3)o2)cc1	MrgX1 antag -4.78
Fc1ccc2[nH]c3c(N4CCN(C5CCCCC5)CC4)ncnc3c2c1	RGS4 pot -7.6
Cc1nonc1C(=O)N/N=C/c1cc2c(cc1Br)OCO2	MrgX1 antag -5
Nc1nc(N2CCN(c3ccc(Cl)cc3)CC2)n[nH]1	none
Cc1c(CCOC(=O)CC23CC4CC(CC(C4)C2)C3)sc[n+]1Cc1ccccc1	RGS4 pot -7.7
CCCc1c(C(=O)N/N=C/c2cccnc2)nnn1-c1nonc1N	none
CCS(=O)(=O)C1=NN2C(=N)/C(=C\c3ccc(OS(=O)(=O)c4ccccc4)c(OC)c3)C(=O)N=C2S1	none
COc1ccc(/C=C2/SC(=S)N(NS(=O)(=O)c3ccccc3)C2=O)cc1	MrgX1 ag 31
COc1cccc(CC(NC(C)=O)C(=O)NC2CCN(C(=O)c3ccc(Cl)cc3)CC2)c1 (configuration not stated)	none (no result: MrgX1 PAM, MrgX1 ag, MrgX1 antag)
COc1ccc(N/C=C/c2nc(SC)nnc2C)cc1	none
C#CCOCCOCCOCCNc1nc(N2CCN(C(=O)CCCCCCCCCCNC(=O)[C@H](CCCCN)n3cc(CCCC(=O)O)nn3)CC2)nc(N2CCN(C(=O)CCCCCCCCCCNC(=O)[C@H](CCCN=C(N)N)n3cc(C[C@@H](C)CC)nn3)CC2)n1	MrgX1 ag 40 (no result: RGS4 inh, RGS4 pot)
Cc1c(O)nc(SCC(=O)Nc2nccs2)n(-c2ccccc2F)c1=O	none
CCOC(=O)c1cc(S(=O)(=O)N2CCCC2)cn1C	none
COc1ccc(/C(=C/c2ccc(OC(F)F)c(OC)c2)C(=O)O)cc1OC	MrgX1 antag -5.76
CCOC(=O)Cc1csc(NC(=S)NC(=O)c2ccc([N+](=O)[O-])cc2)n1	none
COc1ccc(-c2cnnc(N/N=C/c3ccc(C)o3)n2)cc1	MrgX1 antag -5.19
CCOc1ccc(N2C(=O)/C(=C/c3cc(OC)c(OC)c(OC)c3)N(CC(=O)OC)C2=S)cc1	none
CCC(=O)Oc1ccc(C/C(=N\O)c2ccc(O)cc2O)o1	MrgX1 antag -4.6
CCCc1nnc(NC(=O)c2cn(CC)c3cc(N4CCN(C)CC4)c(F)cc3c2=O)s1	none
CCN(Cc1ccccc1)C(=O)c1cc(-c2ccc(OC)c(OC)c2)nc2ccccc12	RGS4 pot -9.2
COC(=O)c1cc2occc2n1Cc1nc(-c2ccc(Cl)cc2)oc1C	RGS4 pot -7.16
c1ccc(-n2cnc3cc(NCc4cccs4)ccc32)cc1	none
Cc1ccc(F)cc1NC(=O)CSCc1nc2sc(C)c(C)c2c(=O)[nH]1	none
CC(C)OC(=O)c1cc(NC(=S)Nc2ccc([N+](=O)[O-])cc2)cc(C(=O)OC(C)C)c1	MrgX1 antag -6.65
COC(=O)c1cc(C(=O)NCCC(C)C)cc([N+](=O)[O-])c1	none
Cc1ccc(S(=O)(=O)c2cn(Cc3ccc(F)cc3)c3cc4c(cc3c2=O)OCO4)cc1	MrgX1 antag -4.56
O=C(c1ccc([N+](=O)[O-])s1)N1CCCc2ccccc21	RGS4 pot -7.7
COC(=O)CSc1nccc(C)n1	none
CC1(C)Cc2c(sc(NC(=O)c3ccc(C(=O)c4ccccc4)cc3)c2C#N)C(C)(C)N1	none
CCOc1cc(N)c(Cl)cc1C(=O)NCC1CN(Cc2ccc(F)cc2)CCO1 (configuration not stated)	MrgX1 antag -8.6
CC[C@H](C)Cc1cn([C@@H](CCCCNC(=O)OC(C)(C)C)C(=O)NCCCCCCCCCCC(=O)N2CCN(C(=O)OC(C)(C)C)CC2)nn1	MrgX1 antag -7.1 (no result: RGS4 inh, RGS4 pot)
COc1ccc([C@H]2[C@H](C(=O)C(C)(C)C)N3N=Cc4ccccc4C3C23C(=O)OC(C)(C)OC3=O)cc1 (some centres not stated)	MrgX1 antag -6.1
